Hits are enriched below; roughly 4.3% of the tested compounds scored in any of these assays.
OX1R antag-1 – OX1R (human) antagonism | O43613 | OX1R-expressing cells, FRET antagonist read-out | inhibition, % at 6.6 µM | 1.8% of 330,000 active | AID 485270; in the data active = inhibition mostly above about 38%, no sharp cut-off; inactive = mostly below about 40%;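 note: 0% = agonist challenge alone and 100% = reference antagonist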
Target sequence (O43613 whole entry, looked up): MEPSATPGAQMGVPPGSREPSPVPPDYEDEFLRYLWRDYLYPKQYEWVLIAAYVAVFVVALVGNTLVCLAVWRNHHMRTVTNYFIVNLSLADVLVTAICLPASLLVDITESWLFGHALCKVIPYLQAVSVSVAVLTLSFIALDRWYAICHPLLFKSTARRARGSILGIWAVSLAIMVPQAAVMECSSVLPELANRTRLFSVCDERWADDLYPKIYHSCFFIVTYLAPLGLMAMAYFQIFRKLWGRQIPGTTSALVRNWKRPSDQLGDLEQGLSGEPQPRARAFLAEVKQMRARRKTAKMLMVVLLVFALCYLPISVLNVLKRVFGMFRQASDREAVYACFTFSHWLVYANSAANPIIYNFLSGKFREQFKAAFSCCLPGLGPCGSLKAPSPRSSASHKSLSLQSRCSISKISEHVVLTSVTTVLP
TAAR1 antag – antagonists of human TAAR1; Q96RJ0; 1.5% of 360,000 active; CHO RD-HGA16 TAAR1, Fluo-8 calcium fluorescence, antagonist; inhibition, % at 3 µM;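 active = inhibition above a per-plate cutoff, the mean inhibition of test compounds on that plate plus 3 SD, cut at about 49% in these data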;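 note: 0% = DMSO plus EC80 beta-PEA response and 100% = DMSO alone without agonist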
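Assay system: CHO-derived RD-HGA16 cells stably expressing human TAAR1 plus Gα16. Timing: 140 s kinetic read after compound, 140 s after agonist. Technique: kinetic Fluo-8 calcium fluorescence measurement. Measure: % inhibition of agonist calcium response.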
GalR3 antag – human GalR3 antagonism. HEK293 GalR3-CNG cAMP membrane potential fluorescence; galR3 body fused to GalR1 C-terminus. inhibition, % at 3 µM. 0.44% of 360,000 active;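 active = inhibition above the screen-wide average plus 3 SD, cut at about 13% in these data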;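 note: forskolin and galanin both at EC90 stimulate the cells; cAMP rise reported by CNG channel membrane potential dye signal; 0% = forskolin plus galanin with DMSO and 100% = forskolin alone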
TAAR1 agonist – human TAAR1 agonism | CHO RD-HGA16 TAAR1, Fluo-8 calcium fluorescence; vehicle wells 0%, saturating PEA agonist 100% | activation, % at 3 µM | 0.99% of 360,000 active | AID 624467;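 active = activation above the mean activation of all test compounds in the run plus 3 SD, cut at about 38% in these data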
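System: CHO RD-HGA16 cells carrying human TAAR1 plus Gα16; Incubation: 17-24 h seeding, 75 min 37 °C dye, 30 min RT; Measured by: Fluo-8 fluorescence, 5 s baseline then 140 s kinetic read; Control set: DMSO and PEA EC100; Replication: single well for each compound.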
CHO parental Ca – signal in parental CHO cells, OX1R antagonist counter-screen; parental CHO-K1, ATP-induced calcium, Fluo-8 fluorescence; 0.63% of 330,000 active; inhibition, % at 5.6 µM; AID 463079;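 active = inhibition above that plate's mean sample inhibition plus 3 SD, cut at about 26% in these data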;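 note: 0% = ATP-challenged DMSO wells and 100% = DMSO wells without ATP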
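Material – parental CHO cells · Reagent – ATP stimulus · Compound – single nominal dose of 5.6 µM per compound · Detection – Fluo-8 fluorescence · Read-out basis – percent inhibition of calcium signal · Controls – ATP-challenged DMSO wells low, unchallenged DMSO wells high · Repeats – no replicates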
OX1R antag-2 – blocks the human orexin 1 receptor. O43613. CHO/OX1R cells, Fluo-8 calcium fluorescence, orexin A. inhibition, % at 5 µM. 0.43% of 330,000 active. AID 434989;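 active = inhibition above its plate's threshold, mean inhibition of all tested compounds on the plate plus 3 SD, cut at about 37% in these data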;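 note: 0% = orexin A challenge wells and 100% = SB-334867-A antagonist wells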
OX1R HTRF conf – OX1R (human) antagonism, HTRF confirmed. shares compounds with OX1R antag-1. OX1R-expressing cells, HTRF antagonist assay. inhibition, % at 6.6 µM. 49% of 1,800 active. AID 492964; in the data active = inhibition above about 55%;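 note: CHO cells expressing OX1R stimulated with orexin A at about EC80; 0% = agonist challenge alone and 100% = reference antagonist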
CHO-K1 HTRF – signal in parental CHO-K1 cells, OX1R antagonist counter-screen; shares compounds with OX1R antag-1; HTRF counterscreen; inhibition, % at 6.6 µM; 48% of 1,800 active; AID 493232; in the data active = inhibition above about 17%;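 note: 0% = agonist challenge with vehicle and 100% = vehicle alone without agonist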
* hit, by the source's call; nt = no result shown.

SMILES | OX1R antag-1 | TAAR1 antag | GalR3 antag | TAAR1 agonist | CHO parental Ca | OX1R antag-2 | OX1R HTRF conf | CHO-K1 HTRF
COc1cccc(C(=O)N(Cc2nc(-c3cccc(C)c3)no2)C(C)C)c1OC | 81.0* | 6.2 | -0.9 | 5.9 | -12.6 | 11.4 | 68.6* | -9.1
CCc1nnc(N/N=C/c2cccs2)n1N | 84.1* | -13.4 | -1.1 | 1.7 | -6.5 | 11.7 | 20.3 | 14.1
CCOC(=O)Cn1nnc(-c2ccc([N+](=O)[O-])cc2)n1 | 96.4* | -8.6 | 2.4 | -0.2 | 11.4 | 6.1 | 37.0 | 31.5*
CC(=O)N1C[C@H]2CON(C)[C@H]2C[C@H]1c1ccccc1-c1ccccc1 | nt | -19.5 | -6.7 | 1.3 | nt | nt | nt | nt
N#C/C(=C/c1ccc(-c2ccc(S(N)(=O)=O)cc2)o1)C(=O)Nc1ccccc1 | 37.0 | 36.4 | -3.5 | 10.7 | 7.1 | 0.4 | nt | nt
CCOCCCNC(=O)CN1C(=O)/C(=C/c2ccccc2)Sc2ccccc21 | 81.0* | 18.2 | -4.5 | 0.6 | -14.2 | 12.2 | 87.2* | 9.0
C=CCn1cnc2c(c1=O)c1nc3ccccc3nc1n2/N=C/c1cc(OC)c(OC)c(OC)c1 | 31.0 | 6.6 | -1.5 | 9.3 | -6.4 | -27.8 | nt | nt
CC(C)(C)c1ccc(C(=O)OC/C(O)=C(\C#N)c2nc3ccccc3s2)cc1 | 27.4 | 3.3 | -3.4 | 6.1 | -2.7 | 8.2 | nt | nt
CC(=O)Nc1ccc(/C=C/c2ccc3cccc([N+](=O)[O-])c3n2)cc1 | 87.3* | 11.9 | -1.4 | 5.8 | -14.6 | 7.5 | 62.0* | 9.8
COc1ccc(-n2c(C)cc(/C=N/Nc3nnc(C)n3N)c2C)cc1 | 108.2* | -4.5 | 5.6 | -0.1 | -15.9 | -12.7 | 21.8 | 13.8
O=C(Cn1ncn2c(cc3ccccc32)c1=O)NCCc1cccs1 | 3.5 | nt | nt | nt | 7.2 | 3.8 | nt | nt
COc1ccc(C(=O)Nn2c(C)nc3ccccc3c2=O)cc1Br | -1.7 | 44.4 | -9.9 | 17.2 | -4.4 | -27.5 | nt | nt
Cc1ccc(NC(=O)c2oc3ccccc3c2C)nc1 | 84.3* | -36.1 | -1.2 | 4.0 | -11.8 | 13.9 | 78.7* | 2.5
O=[N+]([O-])c1cccc(/C=C/c2nc3ccc([N+](=O)[O-])cc3[nH]2)c1 | 101.6* | 47.5 | -2.4 | 11.5 | 19.0 | 16.6 | 21.4 | 1.2
CCN(C(=O)COC(=O)/C=C/c1cnc2ccccc2n1)C1CCS(=O)(=O)C1 (stereo not drawn) | 82.2* | -20.2 | -2.9 | 3.1 | -4.8 | -11.1 | 38.6 | 46.5*
N#CCCn1c2ccccc2c2nc3ccccc3nc21 | 77.1* | -10.2 | -1.2 | 13.9 | -15.3 | 2.0 | 83.5* | 1.4
CCCn1c(CCNc2nc(-c3cccc(Br)c3)cs2)nc2ccccc21 | nt | 9.6 | -4.2 | 0.5 | nt | nt | nt | nt
O=C(O)c1cccc2c1C(=O)c1cccc3snc-2c13 | 88.1* | -15.3 | 4.1 | 1.1 | -11.1 | -5.3 | 54.8* | 78.3*
CC(=O)N1CCN(c2ccc(N3CCN(C(C)=O)[C@H](C)C3)c(C)c2)[C@@H](C)C1 | nt | -15.2 | -5.5 | 0.1 | nt | nt | nt | nt
COc1ccc2c(c1)NC(c1cc(Cl)cc(Cl)c1O)c1cccn1-2 (stereo not drawn) | nt | 5.7 | -5.6 | 2.1 | nt | nt | nt | nt
Cc1cc(C)c2oc(=O)cc(CN3CCC(C)CC3)c2c1 | -3.4 | -7.1 | -6.4 | 0.6 | -19.3 | -24.8 | nt | nt
Cc1[nH]c2ccccc2c1/C=N/NC(=O)c1cccc([N+](=O)[O-])c1 | 27.8 | 6.2 | 4.2 | 5.6 | -3.0 | -7.2 | nt | nt
COC(=O)C1=C(C)N(C)C(=NCC2CC2)NC1c1ccc(F)cc1 (stereo not drawn) | nt | -1.4 | -7.2 | 0.4 | nt | nt | nt | nt
CCOC(=O)c1cnn(-c2ccccc2)c1-c1ccncc1 | 5.9 | -8.6 | -9.6 | 3.5 | -7.5 | -19.0 | nt | nt
CCCCC(=O)N(C)c1c(CC)nc2c(OCC(=O)c3ccc(Cl)cc3Cl)cccn12 | nt | -22.6 | -1.6 | -1.7 | nt | nt | nt | nt
